{
  "source": "ChEMBL document CHEMBL1781959",
  "about": "“Synthesis and in vitro antitumor activity of substituted quinazoline and quinoxaline derivatives: search for anticancer agent” (Eur J Med Chem, 2011)",
  "assay_type_in_all_cases": "functional",
  "key": {"[1]": {"tested_on": "CAKI-1", "test": "Anticancer activity against human Caki1 cells assessed as cell growth promotion at 10^-5 M after 48 hrs by SRB assay relative to control"}, "[2]": {"tested_on": "HCC 2998", "test": "Anticancer activity against human HCC2998 cells assessed as cell growth promotion at 10^-5 M after 48 hrs by SRB assay relative to control"}, "[3]": {"tested_on": "U-251", "test": "Anticancer activity against human U251 cells assessed as cell growth promotion at 10^-5 M after 48 hrs by SRB assay relative to control"}, "[4]": {"tested_on": "OVCAR-5", "test": "Anticancer activity against human OVCAR5 cells assessed as cell growth promotion at 10^-5 M after 48 hrs by SRB assay relative to control"}, "[5]": {"tested_on": "SF-539", "test": "Anticancer activity against human SF539 cells assessed as cell growth promotion at 10^-5 M after 48 hrs by SRB assay relative to control"}, "[6]": {"tested_on": "LOX IMVI", "test": "Anticancer activity against human LOXIMVI cells assessed as cell growth promotion at 10^-5 M after 48 hrs by SRB assay relative to control"}, "[7]": {"tested_on": "HOP-62", "test": "Anticancer activity against human HOP62 cells assessed as cell growth promotion at 10^-5 M after 48 hrs by SRB assay relative to control"}, "[8]": {"tested_on": "MDA-MB-231", "test": "Anticancer activity against human MDA-MB-231 cells assessed as cell growth promotion at 10^-5 M after 48 hrs by SRB assay relative to control"}, "[9]": {"tested_on": "A549", "test": "Anticancer activity against human A549 cells assessed as cell growth promotion at 10^-5 M after 48 hrs by SRB assay relative to control"}, "[10]": {"tested_on": "COLO 205", "test": "Anticancer activity against human COLO205 cells assessed as cell growth promotion at 10^-5 M after 48 hrs by SRB assay relative to control"}, "[11]": {"tested_on": "K562", "test": "Anticancer activity against human K562 cells assessed as cell growth promotion at 10^-5 M after 48 hrs by SRB assay relative to control"}, "[12]": {"tested_on": "NCI-H226", "test": "Anticancer activity against human NCI-H226 cells assessed as cell growth promotion at 10^-5 M after 48 hrs by SRB assay relative to control"}, "[13]": {"tested_on": "CCRF-CEM", "test": "Anticancer activity against human CCRF-CEM cells assessed as cell growth promotion at 10^-5 M after 48 hrs by SRB assay relative to control"}, "[14]": {"tested_on": "HCT-116", "test": "Anticancer activity against human HCT116 cells assessed as cell growth promotion at 10^-5 M after 48 hrs by SRB assay relative to control"}, "[15]": {"tested_on": "NCI-H460", "test": "Anticancer activity against human NCI-H460 cells assessed as cell growth promotion at 10^-5 M after 48 hrs by SRB assay relative to control"}, "[16]": {"tested_on": "SK-MEL-28", "test": "Anticancer activity against human SK-MEL-28 cells assessed as cell growth promotion at 10^-5 M after 48 hrs by SRB assay relative to control"}, "[17]": {"tested_on": "HT-29", "test": "Anticancer activity against human HT-29 cells assessed as cell growth promotion at 10^-5 M after 48 hrs by SRB assay relative to control"}, "[18]": {"tested_on": "NCI/ADR-RES", "test": "Anticancer activity against human NCI/ADR-RES cells assessed as cell growth promotion at 10^-5 M after 48 hrs by SRB assay relative to control"}, "[19]": {"tested_on": "HL-60(TB)", "test": "Anticancer activity against human HL-60(TB) cells assessed as cell growth promotion at 10^-5 M after 48 hrs by SRB assay relative to control", "outline": "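NCI-60 single-dose screen: compound at 10^-5 M, 48 h at 37 °C, 5% CO2; cells grown in RPMI 1640 with 5% FBS and 2 mM L-glutamine, pre-incubated 24 h before dosing. Adherent cells fixed with cold TCA; endpoint is sulforhodamine B protein staining. Percent growth of treated cells is reported relative to untreated control.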"}, "[20]": {"test": "Anticancer activity against human […] cells assessed as cell growth promotion at 10^-5 M after 48 hrs by SRB assay relative to control"}, "[21]": {"tested_on": "NCI-H322M", "test": "Anticancer activity against human NCI-H322M cells assessed as cell growth promotion at 10^-5 M after 48 hrs by SRB assay relative to control"}, "[22]": {"test": "Anticancer activity against human Hs 578T cells assessed as cell growth promotion at 10^-5 M after 48 hrs by SRB assay relative to control"}, "[23]": {"tested_on": "IGROV-1", "test": "Anticancer activity against human IGROV1 cells assessed as cell growth promotion at 10^-5 M after 48 hrs by SRB assay relative to control"}, "[24]": {"tested_on": "UACC-62", "test": "Anticancer activity against human UACC62 cells assessed as cell growth promotion at 10^-5 M after 48 hrs by SRB assay relative to control"}, "[25]": {"tested_on": "UACC-257", "test": "Anticancer activity against human UACC257 cells assessed as cell growth promotion at 10^-5 M after 48 hrs by SRB assay relative to control"}, "[26]": {"tested_on": "PC-3", "test": "Anticancer activity against human PC3 cells assessed as cell growth promotion at 10^-5 M after 48 hrs by SRB assay relative to control"}, "[27]": {"tested_on": "HCT-15", "test": "Anticancer activity against human HCT15 cells assessed as cell growth promotion at 10^-5 M after 48 hrs by SRB assay relative to control"}, "[28]": {"tested_on": "SN12C", "test": "Anticancer activity against human SN12C cells assessed as cell growth promotion at 10^-5 M after 48 hrs by SRB assay relative to control"}, "[29]": {"tested_on": "SF-268", "test": "Anticancer activity against human SF268 cells assessed as cell growth promotion at 10^-5 M after 48 hrs by SRB assay relative to control"}, "[30]": {"tested_on": "OVCAR-3", "test": "Anticancer activity against human OVCAR3 cells assessed as cell growth promotion at 10^-5 M after 48 hrs by SRB assay relative to control"}, "[31]": {"tested_on": "SR", "test": "Anticancer activity against human SR cells assessed as cell growth promotion at 10^-5 M after 48 hrs by SRB assay relative to control"}, "[32]": {"tested_on": "SF-295", "test": "Anticancer activity against human SF295 cells assessed as cell growth promotion at 10^-5 M after 48 hrs by SRB assay relative to control"}, "[33]": {"tested_on": "Malme-3M", "test": "Anticancer activity against human MALME-3M cells assessed as cell growth promotion at 10^-5 M after 48 hrs by SRB assay relative to control"}, "[34]": {"tested_on": "786-0", "test": "Anticancer activity against human 786-0 cells assessed as cell growth promotion at 10^-5 M after 48 hrs by SRB assay relative to control"}, "[35]": {"tested_on": "NCI-H23", "test": "Anticancer activity against human NCI-H23 cells assessed as cell growth promotion at 10^-5 M after 48 hrs by SRB assay relative to control"}, "[36]": {"tested_on": "MCF7", "test": "Anticancer activity against human MCF7 cells assessed as cell growth promotion at 10^-5 M after 48 hrs by SRB assay relative to control"}, "[37]": {"tested_on": "SW-620", "test": "Anticancer activity against human SW620 cells assessed as cell growth promotion at 10^-5 M after 48 hrs by SRB assay relative to control"}, "[38]": {"tested_on": "MDA-MB-468", "test": "Anticancer activity against human MDA-MB-468 cells assessed as cell growth promotion at 10^-5 M after 48 hrs by SRB assay relative to control"}},
  "data": [
    {"smiles": "Oc1ccccc1/C=C/c1nc2ccccc2nc1SCc1nc2ccccc2[nH]1", "values": [
      {"measurement": "Activity", "setting": "[1]", "value": 56.68, "unit": "%"},
      {"measurement": "Activity", "setting": "[2]", "value": 102, "unit": "%"},
      {"measurement": "Activity", "setting": "[3]", "value": 83.34, "unit": "%"},
      {"measurement": "Activity", "setting": "[4]", "value": 86.09, "unit": "%"},
      {"measurement": "Activity", "setting": "[5]", "value": 97.28, "unit": "%"},
      {"measurement": "Activity", "setting": "[6]", "value": 78.17, "unit": "%"},
      {"measurement": "Activity", "setting": "[7]", "value": 73.71, "unit": "%"},
      {"measurement": "Activity", "setting": "[8]", "value": 53.69, "unit": "%"},
      {"measurement": "Activity", "setting": "[9]", "value": 77.16, "unit": "%"},
      {"measurement": "Activity", "setting": "[10]", "value": 96.37, "unit": "%"},
      {"measurement": "Activity", "setting": "[11]", "value": 77.33, "unit": "%"},
      {"measurement": "Activity", "setting": "[12]", "value": 79.35, "unit": "%"},
      {"measurement": "Activity", "setting": "[13]", "value": 41.14, "unit": "%"},
      {"measurement": "Activity", "setting": "[14]", "value": 65.39, "unit": "%"},
      {"measurement": "Activity", "setting": "[15]", "value": 80.34, "unit": "%"},
      {"measurement": "Activity", "setting": "[16]", "value": 95.95, "unit": "%"},
      {"measurement": "Activity", "setting": "[17]", "value": 83.56, "unit": "%"},
      {"measurement": "Activity", "setting": "[18]", "value": 82.43, "unit": "%"},
      {"measurement": "Activity", "setting": "[19]", "value": 26.78, "unit": "%"},
      {"measurement": "Activity", "setting": "[20]", "value": 63.38, "unit": "%"},
      {"measurement": "Activity", "setting": "[21]", "value": 80.01, "unit": "%"},
      {"measurement": "Activity", "setting": "[22]", "value": 48.8, "unit": "%"},
      {"measurement": "Activity", "setting": "[23]", "value": 59.92, "unit": "%"},
      {"measurement": "Activity", "setting": "[24]", "value": 58.04, "unit": "%"},
      {"measurement": "Activity", "setting": "[25]", "value": 81.1, "unit": "%"},
      {"measurement": "Activity", "setting": "[26]", "value": 63.9, "unit": "%"},
      {"measurement": "Activity", "setting": "[27]", "value": 74.29, "unit": "%"},
      {"measurement": "Activity", "setting": "[28]", "value": 78.21, "unit": "%"},
      {"measurement": "Activity", "setting": "[29]", "value": 81.66, "unit": "%"},
      {"measurement": "Activity", "setting": "[30]", "value": 81.53, "unit": "%"},
      {"measurement": "Activity", "setting": "[31]", "value": 44.46, "unit": "%"},
      {"measurement": "Activity", "setting": "[32]", "value": 93.22, "unit": "%"},
      {"measurement": "Activity", "setting": "[33]", "value": 83.19, "unit": "%"},
      {"measurement": "Activity", "setting": "[34]", "value": 89.92, "unit": "%"},
      {"measurement": "Activity", "setting": "[35]", "value": 76.93, "unit": "%"},
      {"measurement": "Activity", "setting": "[36]", "value": 51.8, "unit": "%"},
      {"measurement": "Activity", "setting": "[37]", "value": 93.22, "unit": "%"},
      {"measurement": "Activity", "setting": "[38]", "value": 59.53, "unit": "%"}
    ]}
  ]
}
